Measured values reported in ChEMBL document CHEMBL3588768, “Synthesis and bioactivity of tripolinolate A from Tripolium vulgare and its analogs” (Bioorg Med Chem Lett, 2015).
The source made the active and inactive calls. No cut-off for these calls is given here.

Experiments:
U-87 MG [1] = assay: Antiproliferative activity against human U87MG cells after 72 hrs by sulforhodamine B assay; type: functional, cell-based, U-87MG ATCC; settings: for inhibition: U-87MG ATCC
In short: (§1)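 Sulforhodamine B assay on glioma (U251, U87-MG) and colorectal (HCT-15, SW620) cancer cells. Cells were exposed to a range of compound concentrations for 72 h, then stained with SRB. IC50 values were derived from the dose–response. Doxorubicin served as positive control.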

U-251 = assay: Antiproliferative activity against human U251 cells after 72 hrs by sulforhodamine B assay; type: functional, cell-based; settings: for IC50: U-251, 72 h; in short: as §1
HCT-15 = assay: Antiproliferative activity against human HCT15 cells after 72 hrs by sulforhodamine B assay; type: functional, cell-based; settings: for IC50: HCT-15, 72 h; in short: as §1
SW-620 = assay: Antiproliferative activity against human SW620 cells after 72 hrs by sulforhodamine B assay; type: functional, cell-based; settings: for IC50: SW-620, 72 h; in short: as §1
Staphylococcus aureus = assay: Antimicrobial activity against Staphylococcus aureus after 5 to 12 hrs by micro broth dilution assay; type: functional, organism-based
Escherichia coli = assay: Antimicrobial activity against Escherichia coli after 5 to 12 hrs by micro broth dilution assay; type: functional, organism-based
U-87 MG [2] = assay: Induction of apoptosis in human U87MG cells assessed as bright blue nuclear pyknosis at 20 uM by DAPI staining; type: functional, cell-based; settings: U-87MG ATCC
In short: (§2)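 U87-MG glioma cells were exposed to compound at 20 µM for 72 h, then double-stained with DAPI and propidium iodide. Cells were viewed by fluorescence microscopy. Condensed bright-blue DAPI nuclei were scored as apoptotic; red PI-stained cells were scored as necrotic.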

U-87 MG [3] = assay: Induction of apoptosis in human U87MG cells assessed as necrotic cells at 20 uM by PI staining; type: functional, cell-based; settings: U-87MG ATCC; in short: as §2
U-87 MG [4] = assay: Induction of apoptosis in human U87MG cells assessed as early apoptotic cells at 40 uM after 72 hrs by annexin V-FITC/PI staining-based flow cytometric analysis (reference value: 3.41%); type: functional, U-87MG ATCC
U-87 MG [5] = assay: Induction of apoptosis in human U87MG cells assessed as late apoptotic cells at 40 uM after 72 hrs by annexin V-FITC/PI staining-based flow cytometric analysis (reference value: 3.23%); type: functional, U-87MG ATCC
U-87 MG [6] = assay: Induction of apoptosis in human U87MG cells assessed as total apoptotic cells at 40 uM after 72 hrs by annexin V-FITC/PI staining-based flow cytometric analysis (reference value: 6.64%); type: functional, U-87MG ATCC
U-87 MG [7] = assay: Induction of apoptosis in human U87MG cells assessed as viable cells at 40 uM after 72 hrs by annexin V-FITC/PI staining-based flow cytometric analysis (reference value: 93.12%); type: functional, U-87MG ATCC; settings: read-out: Activity
U-87 MG [8] = assay: Induction of apoptosis in human U87MG cells assessed as necrotic cells at 40 uM after 72 hrs by annexin V-FITC/PI staining-based flow cytometric analysis (reference value: […]); type: functional, U-87MG ATCC
U-87 MG [9] = assay: Induction of apoptosis in human U87MG cells assessed as early apoptotic cells at 10 uM after 72 hrs by annexin V-FITC/PI staining-based flow cytometric analysis (reference value: 3.41%); type: functional, U-87MG ATCC
U-87 MG [10] = assay: Induction of apoptosis in human U87MG cells assessed as late apoptotic cells at 10 uM after 72 hrs by annexin V-FITC/PI staining-based flow cytometric analysis (reference value: 3.23%); type: functional, U-87MG ATCC
U-87 MG [11] = assay: Induction of apoptosis in human U87MG cells assessed as total apoptotic cells at 10 uM after 72 hrs by annexin V-FITC/PI staining-based flow cytometric analysis (reference value: 6.64%); type: functional, U-87MG ATCC
U-87 MG [12] = assay: Induction of apoptosis in human U87MG cells assessed as viable cells at 10 uM after 72 hrs by annexin V-FITC/PI staining-based flow cytometric analysis (reference value: 93.12%); type: functional, U-87MG ATCC; settings: read-out: Activity
U-87 MG [13] = assay: Induction of apoptosis in human U87MG cells assessed as necrotic cells at 10 uM after 72 hrs by annexin V-FITC/PI staining-based flow cytometric analysis (reference value: 0.24%); type: functional, U-87MG ATCC
U-87 MG [14] = assay: Induction of apoptosis in human U87MG cells assessed as early apoptotic cells at 20 uM after 72 hrs by annexin V-FITC/PI staining-based flow cytometric analysis (reference value: 3.41%); type: functional, U-87MG ATCC
U-87 MG [15] = assay: Induction of apoptosis in human U87MG cells assessed as late apoptotic cells at 20 uM after 72 hrs by annexin V-FITC/PI staining-based flow cytometric analysis (reference value: 3.23%); type: functional, U-87MG ATCC
U-87 MG [16] = assay: Induction of apoptosis in human U87MG cells assessed as total apoptotic cells at 20 uM after 72 hrs by annexin V-FITC/PI staining-based flow cytometric analysis (reference value: 6.64%); type: functional, U-87MG ATCC
U-87 MG [17] = assay: Induction of apoptosis in human U87MG cells assessed as viable cells at 20 uM after 72 hrs by annexin V-FITC/PI staining-based flow cytometric analysis (reference value: 93.12%); type: functional, U-87MG ATCC; settings: read-out: Activity
U-87 MG [18] = assay: Induction of apoptosis in human U87MG cells assessed as necrotic cells at 20 uM after 72 hrs by annexin V-FITC/PI staining-based flow cytometric analysis (reference value: 0.24%); type: functional, U-87MG ATCC

CCCC(=O)Oc1ccc(/C=C/COC(C)=O)cc1OC
IC50 (U-87 MG [1]): 10.5 µM
IC50 (U-251): 45.7 µM
IC50 (HCT-15): 17.1 µM
IC50 (SW-620): 7.59 µM
inhibition (Staphylococcus aureus): inactive
inhibition (Escherichia coli): inactive

O=C(/C=C/c1ccc(O)c(O)c1)O[C@H]1[C@H](O)C[C@](O)(C(=O)O)C[C@H]1OC(=O)/C=C/c1ccc(O)c(O)c1
inhibition (Staphylococcus aureus): inactive
inhibition (Escherichia coli): inactive

COc1cc(/C=C/COC(C)=O)ccc1OC(C)=O
IC50 (U-87 MG [1]): 1.06 µM
inhibition (U-87 MG [1]): Dose-dependent effect
inhibition (U-251): Dose-dependent effect
IC50 (U-251): 9.71 µM
inhibition (HCT-15): Dose-dependent effect
IC50 (HCT-15): 3.26 µM
inhibition (SW-620): Dose-dependent effect
IC50 (SW-620): 0.36 µM
Activity (U-87 MG [2]): Active
Activity (U-87 MG [3]): Active
Activity (U-87 MG [4]): 21.62%
Activity (U-87 MG [5]): 35.71%
Activity (U-87 MG [6]): 57.33%
viability at 40 µM (U-87 MG [7]): 42.1%
Activity (U-87 MG [8]): 0.57%
inhibition (Staphylococcus aureus): inactive
inhibition (Escherichia coli): inactive

COc1cc(/C=C/CO)ccc1O
inhibition (Staphylococcus aureus): inactive
inhibition (Escherichia coli): inactive

C/C(=C\CO)CCC[C@H](C)CCC[C@H](C)CCCC(C)C [TRANS-PHYTOL]
IC50 (U-87 MG [1]): 8.02 µM
IC50 (U-251): 27.8 µM
IC50 (HCT-15): 22.5 µM
IC50 (SW-620): 5.85 µM
inhibition (Staphylococcus aureus): inactive
inhibition (Escherichia coli): inactive

CCCCCCC(=O)OC/C=C/c1ccc(OC(=O)CCCCCC)c(OC)c1
inhibition (Staphylococcus aureus): inactive
inhibition (Escherichia coli): inactive

CC[C@H](C)C(=O)OC/C=C/c1ccc(OC(=O)[C@@H](C)CC)c(OC)c1
inhibition (Staphylococcus aureus): inactive
inhibition (Escherichia coli): inactive

O=c1c(O[C@@H]2O[C@H](CO)[C@@H](O)[C@H](O)[C@H]2O)c(-c2ccc(O)cc2)oc2cc(O)cc(O)c12 [ASTRAGALIN]
IC50 (U-87 MG [1]): 3.12 µM
IC50 (U-251): 37.6 µM
IC50 (HCT-15): 23.5 µM
IC50 (SW-620): 4.6 µM
inhibition (Staphylococcus aureus): inactive
inhibition (Escherichia coli): inactive

CCCC(=O)OC/C=C/c1ccc(OC(=O)CC(C)C)c(OC)c1
inhibition (Staphylococcus aureus): inactive
inhibition (Escherichia coli): inactive

O=C(/C=C/c1ccc(O)c(O)c1)O[C@@H]1C[C@](O)(C(=O)O)C[C@@H](OC(=O)/C=C/c2ccc(O)c(O)c2)[C@H]1O
inhibition (Staphylococcus aureus): inactive
inhibition (Escherichia coli): inactive

COc1cccc2c1C(=O)c1c(O)c3c(c(O)c1C2=O)C[C@@](O)(C(=O)CO)C[C@@H]3O[C@H]1C[C@H](N)[C@H](O)[C@H](C)O1 [DOXORUBICIN]
IC50 (U-87 MG [1]): 0.93 µM
IC50 (U-251): 2.2 µM
IC50 (HCT-15): 1.13 µM
IC50 (SW-620): 1.33 µM
Activity (U-87 MG [9]): 20.15%
Activity (U-87 MG [10]): 11.02%
Activity (U-87 MG [11]): 31.17%
viability at 10 µM (U-87 MG [12]): 68.2%
Activity (U-87 MG [13]): 0.6%
inhibition (Staphylococcus aureus): inactive
inhibition (Escherichia coli): inactive

COc1cc(/C=C/C(=O)O)ccc1O
inhibition (Staphylococcus aureus): inactive
inhibition (Escherichia coli): inactive

CCCCCC(=O)OC/C=C/c1ccc(OC(=O)CCCCC)c(OC)c1
inhibition (Staphylococcus aureus): inactive
inhibition (Escherichia coli): inactive

CC(C)[C@@H](C)/C=C/[C@@H](C)[C@H]1CCC2=C3C=CC4=CC(=O)CC[C@]4(C)[C@H]3CC[C@@]21C
inhibition (Staphylococcus aureus): inactive
inhibition (Escherichia coli): inactive

CCCCC(=O)OC/C=C/c1ccc(OC(=O)CCCC)c(OC)c1
inhibition (Staphylococcus aureus): inactive
inhibition (Escherichia coli): inactive

CC[C@H](C)C(=O)Oc1ccc(/C=C/COC(C)=O)cc1OC
IC50 (U-87 MG [1]): 0.48 µM
inhibition (U-87 MG [1]): Dose-dependent effect
inhibition (U-251): Dose-dependent effect
IC50 (U-251): 12.9 µM
inhibition (HCT-15): Dose-dependent effect
IC50 (HCT-15): 4.58 µM
inhibition (SW-620): Dose-dependent effect
IC50 (SW-620): 0.99 µM
Activity (U-87 MG [2]): Active
Activity (U-87 MG [3]): Active
Activity (U-87 MG [14]): 9.02%
Activity (U-87 MG [15]): 36.12%
Activity (U-87 MG [16]): 45.14%
viability at 20 µM (U-87 MG [17]): 54.5%
Activity (U-87 MG [18]): 0.37%
inhibition (Staphylococcus aureus): inactive
inhibition (Escherichia coli): inactive

CCCCCCCC(=O)OC/C=C/c1ccc(OC(=O)CCCCCCC)c(OC)c1
inhibition (Staphylococcus aureus): inactive
inhibition (Escherichia coli): inactive
